MrgX1 PAM: allosterically activates human MrgX1 receptor signaling; Q96LB2; MrgX1-HEK293, Fluo-4 calcium flux, FDSS; hits give high values; B-score at 10 µM; 310,000 tested, 0.63% active;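 active = plate-corrected calcium response at least 3 library SD above typical, normal starting fluorescence, not activating the receptor alone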;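 also: compound read alongside a low EC10 to EC30 dose of BAM8-22 agonist; peak minus trough fluorescence over baseline measured at the second addition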
Target sequence (Q96LB2 whole entry, looked up): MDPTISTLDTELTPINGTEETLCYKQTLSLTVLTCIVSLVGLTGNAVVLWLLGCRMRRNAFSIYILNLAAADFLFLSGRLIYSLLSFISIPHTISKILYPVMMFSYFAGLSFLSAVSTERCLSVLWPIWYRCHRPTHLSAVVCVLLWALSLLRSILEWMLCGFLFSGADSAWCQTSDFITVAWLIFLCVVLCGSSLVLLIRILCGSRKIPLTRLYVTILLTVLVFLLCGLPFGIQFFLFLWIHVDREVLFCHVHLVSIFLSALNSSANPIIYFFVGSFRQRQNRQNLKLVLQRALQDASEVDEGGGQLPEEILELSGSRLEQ
RGS4 block: human RGS4 inhibition; P49798; HEK293 M3R/RGS4 inducible, Fluo-4 calcium flux; hits give high values; triggered by carbachol at its EC20; B-score at 10 µM; 310,000 tested, 0.45% active;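 active = B-score, a plate-corrected calcium signal, over three deviations above library mean, with baseline fluorescence within five deviations of library mean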;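 also: RGS4 expression induced by doxycycline in cells with stable M3 receptor; B-score is computed from the integrated fluorescence ratio over baseline after carbachol; higher B-score means a larger calcium signal and so more RGS4 inhibition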
Target sequence (P49798 whole entry, looked up): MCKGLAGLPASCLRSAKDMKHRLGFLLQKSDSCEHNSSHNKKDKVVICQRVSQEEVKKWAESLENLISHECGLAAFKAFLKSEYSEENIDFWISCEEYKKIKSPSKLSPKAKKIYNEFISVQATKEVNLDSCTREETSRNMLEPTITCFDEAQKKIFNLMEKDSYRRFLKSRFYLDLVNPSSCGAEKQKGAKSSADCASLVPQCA
MrgX1 antag: blocks BAM8-22 activation of human MrgX1 receptor | Q96LB2 | MRGX1-HEK293 calcium flux, Fluo-4, BAM8-22 antagonism; hits give low values | 310,000 tested, 1.3% active | AID 588676 | B-score at 10 µM;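 active = calcium-response B-score plate-corrected more than 3 library SD below zero, starting fluorescence within 5 deviations, no agonist response on first addition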;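 also: peak minus trough fluorescence over baseline after final BAM8-22 challenge near maximal dose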
RGS4 act: RGS4 potentiation or activation; HEK293 M3R/inducible RGS4, carbachol calcium flux Fluo4; hits give low values; B-score at 10 µM; 310,000 tested, 0.92% active;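 active = B-score of the integrated calcium signal more than 4 SD below the library mean, with starting fluorescence not abnormally high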;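 also: negative B-score means reduced calcium response which marks RGS4 activation or potentiation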
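System – HEK293 FlpIn-TREx cells, stable M3R, doxycycline-inducible RGS4 · Reagent – ECmax carbachol challenge · Times – compound preincubation 20 min at room temperature before agonist · Technique – Fluo4 fluorescence kinetic imaging of calcium · Measure – B score of integrated Fluo4 ratio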
MrgX1 ag: activates human MrgX1 receptor signaling. Q96LB2. MrgX1-HEK293 cells, Fluo-4 calcium fluorescence, agonist mode; hits give high values. B-score at 10 µM. 310,000 tested, 0.44% active. AID 588627;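 active = calcium response B-score plate-corrected fluorescence ratio at least 3 library SD, with starting fluorescence B-score inside 5 SD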
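Material – MrgX1-expressing HEK293 cells · Input – 15,000 cells seeded per well · Dosing – compound as first of three additions · Times – overnight seeding, then 1 h dark dye loading · Measured by – kinetic Fluo-4 NW fluorescence of intracellular calcium · Read-out – B-scored fluorescence response ratio · Benchmarks – positive and negative control wells on each plate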
MrgX1 antag conf: reconfirmed antagonist of human MrgX1 receptor signaling; shares compounds with MrgX1 antag; MrgX1-HEK293, BAM8-22 calcium flux, Fluo-4; hits give low values; remaining BAM8-22 calcium response % of control (hits give low values), % at 10 µM; 2,300 tested, 19% active; AID 602420;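 active = remaining agonist calcium response no higher than 100% minus 3 SD of agonist-only control wells, with starting fluorescence near control levels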;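 also: agonist BAM8-22 given at a near maximal EC90 to ECmax level; peak minus minimum fluorescence divided by baseline after agonist addition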
HEK293 Ca flux: counter-screen for MrgX1 antagonists: effect in parental HEK293 cells | shares compounds with MrgX1 antag | Fluo-4 calcium fluorescence, FDSS | fluorescence ratio F(max-min)/F0 at 10 µM | 4,000 tested, 2% active;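 active = duplicate-averaged calcium fluorescence ratio at least three times the standard deviation of buffer wells, a nonspecific response in parental cells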
HEK293 Ca counter: counter-screen for MrgX1 allosteric activators: effect in parental HEK293 cells; shares compounds with MrgX1 antag; parental HEK293 calcium flux, Fluo-4 fluorescence ratio; hits give high values; 4,000 tested, 0.4% active; fluorescence ratio F(max-min)/F0 at 10 µM; AID 624114;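 active = calcium fluorescence ratio, averaged over duplicates, at least 3 SD of the buffer-well ratio, meaning a nonspecific response in receptor-free cells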;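 also: untransfected parental HEK293 lacking MrgX1 used as counterscreen for MrgX1 allosteric activators; fluorescence change taken during the second addition on a kinetic imager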
HEK293 Ca cntr2: MrgX1 activator counter-screen hit in parental HEK293 cells; fluorescence ratio F(max-min)/F0 at 10 µM; 4,000 tested, 8.7% active; Fluo-4 calcium fluorescence (FDSS); hits give high values; shares compounds with MrgX1 antag;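 active = calcium fluorescence ratio at least three times the spread of buffer wells, meaning a non-specific response in parental cells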
Each line names hits and unclear results; the compound was inactive in the other large screens (follow-up assays come after a bar, where shown). Sampled rows, rich in hits. Any-hit rate of the full collection: about 3.5%.

CCC(C)n1nnc2c(=O)oc3ccccc3c21 (configuration not stated)	MrgX1 antag -6.47 | MrgX1 antag conf inactive | HEK293 Ca flux inactive | HEK293 Ca counter inactive | HEK293 Ca cntr2 inactive
O=C(Nc1ccc2c(c1)CCC2)C1CCN(c2c3c(nc4ncnn24)CCC3)CC1	none
Cn1cnnc1Sc1ccc(/C=C/C(=O)c2ccc(O)cc2)cc1[N+](=O)[O-]	none
Cc1cccc(NS(=O)(=O)c2ccc(C(=O)NCC(c3ccccc3)N(C)C)cc2)c1C (configuration not stated)	MrgX1 antag -5.2 | MrgX1 antag conf 85% | HEK293 Ca flux inactive | HEK293 Ca counter inactive | HEK293 Ca cntr2 inactive
CCOC(=O)c1cccc(NC(=O)CSc2nc(N)cc(N)n2)c1	MrgX1 antag -7.68 | MrgX1 antag conf inactive | HEK293 Ca flux inactive | HEK293 Ca counter inactive | HEK293 Ca cntr2 inactive
CC(C)(CNC(=O)c1cc2ccccc2o1)N1CCOCC1	MrgX1 antag -4.54 | MrgX1 antag conf inactive | HEK293 Ca flux inactive | HEK293 Ca counter inactive | HEK293 Ca cntr2 inactive
O=C(O)CCNC(=O)C12CC3CC(CC(C3)C1)C2	MrgX1 antag -8.06 | MrgX1 antag conf inactive | HEK293 Ca flux inactive | HEK293 Ca counter inactive | HEK293 Ca cntr2 inactive
O=C(CN1C(=O)NC2(CCCC2)C1=O)Nc1ccccc1	none
Cc1c(Br)c([N+](=O)[O-])nn1CC(=O)N1CCc2ccccc2C1	none
OCCC1CN(Cc2ccon2)CCN1Cc1ccc(F)c(F)c1 (configuration not stated)	MrgX1 antag -8.45 | MrgX1 antag conf inactive | HEK293 Ca flux inactive | HEK293 Ca counter inactive | HEK293 Ca cntr2 inactive
COc1ccccc1Nc1nc2ccccc2n1C	MrgX1 antag -4.81 | MrgX1 antag conf inactive | HEK293 Ca flux inactive | HEK293 Ca counter inactive | HEK293 Ca cntr2 inactive
CCCC(C)NC(C)C(=O)NC1CCCC1 (configuration not stated)	MrgX1 antag -5 | MrgX1 antag conf inactive | HEK293 Ca flux inactive | HEK293 Ca counter inactive | HEK293 Ca cntr2 inactive
CCOC(=O)C(C)Sc1nc(=O)n2ccccc2n1 (configuration not stated)	MrgX1 antag -5.1 | MrgX1 antag conf inactive | HEK293 Ca flux inactive | HEK293 Ca counter inactive | HEK293 Ca cntr2 inactive
Clc1ccc(-c2cc3ccccc3nc2N2CCCC2)cc1	none
CCn1c2ccccc2c2c3ncc4cccn4c3ccc21	MrgX1 antag -5.79 | MrgX1 antag conf 78.1% | HEK293 Ca flux inactive | HEK293 Ca counter inactive | HEK293 Ca cntr2 inactive
COc1ccc(NC(=O)CSc2nnc3c4c(nc(-c5ccccc5)n23)CC(C)(C)OC4)cc1	MrgX1 antag -7.24 | MrgX1 antag conf inactive | HEK293 Ca flux inactive | HEK293 Ca counter inactive | HEK293 Ca cntr2 inactive
COC(=O)c1sccc1NC(=O)CC1C(=O)NCCN1C(=O)c1ccc(N(C)C)cc1 (configuration not stated)	none
COCCCN1C(=O)c2[nH]nc(-c3ccccc3O)c2C1c1ccc(Cl)cc1 (configuration not stated)	MrgX1 antag -4.8 | MrgX1 antag conf inactive | HEK293 Ca flux inactive | HEK293 Ca counter inactive | HEK293 Ca cntr2 inactive
COc1ccc(-c2cc(C(F)(F)F)n3ncc(C(=O)N4CCCCC4c4cccnc4)c3n2)cc1 (configuration not stated)	MrgX1 antag -5.79 | MrgX1 antag conf inactive | HEK293 Ca flux inactive | HEK293 Ca counter inactive | HEK293 Ca cntr2 inactive
CCOCCCNC(=O)/C(C#N)=C/c1cc(OC)c(O)c([N+](=O)[O-])c1	none
Cc1ccc(Nc2nc3ccccc3c(=O)s2)cc1	MrgX1 antag -7.29 | MrgX1 antag conf inactive | HEK293 Ca flux inactive | HEK293 Ca counter inactive | HEK293 Ca cntr2 inactive
O=C(NN1CCOCC1)c1ccc(Br)cc1	none
O=c1/c(=C/c2cccc3ccccc23)sc2ncnn12	none
Cc1ccc2c(c1)[nH]c1c(N3CCN(Cc4ccccc4)CC3)ncnc12	none
Cc1ccc(C)c(-c2nnc(NC(=O)CCS(=O)(=O)c3ccc(F)cc3)o2)c1	MrgX1 antag -4.7 | MrgX1 antag conf inactive | HEK293 Ca flux inactive | HEK293 Ca counter inactive | HEK293 Ca cntr2 inactive
COc1ccc(-c2cc(-c3ccc(Cl)cc3)c(C#N)c(SCC(=O)O)n2)cc1	MrgX1 antag -5.86 | MrgX1 antag conf inactive | HEK293 Ca flux inactive | HEK293 Ca counter inactive | HEK293 Ca cntr2 inactive
Cc1nc2c(C(=O)N3CCN(C)CC3)cnn2c(C)c1Cc1ccc(Cl)cc1	none
CC(NC(=O)NC(N)=O)(C(F)(F)F)C(F)(F)F	MrgX1 antag -5.2 | MrgX1 antag conf inactive | HEK293 Ca flux inactive | HEK293 Ca counter inactive | HEK293 Ca cntr2 inactive
Cc1ccc(Cl)cc1N1CCN(C(=O)CN(C2CCCCC2)S(C)(=O)=O)CC1	MrgX1 antag -12.2 | MrgX1 antag conf inactive | HEK293 Ca flux inactive | HEK293 Ca counter inactive | HEK293 Ca cntr2 inactive
Cc1cc(-c2cc(C(=O)Nc3ccccc3)on2)nc(NC2CCCC2)n1	none
Cc1ccc(C(CNS(=O)(=O)c2ccc(Cl)cc2)N2CCN(C)CC2)cc1 (configuration not stated)	MrgX1 antag -4.96 | MrgX1 antag conf 78.5% | HEK293 Ca flux inactive | HEK293 Ca counter inactive | HEK293 Ca cntr2 inactive
O=C(NCCc1c[nH]c2ccccc12)OCCCCOC(=O)NCCc1c[nH]c2ccccc12	none
O=C(O)CCc1ccc(-c2cccs2)n1-c1ccc(C(=O)O)cc1	MrgX1 antag -4.71 | MrgX1 antag conf inactive | HEK293 Ca flux inactive | HEK293 Ca counter inactive | HEK293 Ca cntr2 inactive
CCOc1ccc(NC(=O)Nc2nc(SCC)ns2)cc1	MrgX1 antag -6.3 | MrgX1 antag conf 78% | HEK293 Ca flux inactive | HEK293 Ca counter inactive | HEK293 Ca cntr2 inactive
Cc1sc2nc(SCC(=O)N3CCOCC3)[nH]c(=O)c2c1-c1ccccc1	MrgX1 antag -5.1 | MrgX1 antag conf inactive | HEK293 Ca flux inactive | HEK293 Ca counter inactive | HEK293 Ca cntr2 inactive
Cn1ccnc1COc1ccc(/C=N/O)cc1	none
NC1=NC(=Nc2cccc(S(=O)(=O)N3CCOCC3)c2)c2ccccc21	none
CCOC(=O)c1cccc(NC(=O)Cn2nc(C)n3cccc3c2=O)c1	none
CC(=O)Nc1ccc(NC(=O)C2CCN(C(=O)NC3CCCCC3)CC2)cc1	none
Cc1ccc2[nH]c(=O)c(CN(CCN3CCOCC3)C(=O)Nc3ccc(F)cc3)cc2c1	MrgX1 antag -5.15 | MrgX1 antag conf inactive | HEK293 Ca flux inactive | HEK293 Ca counter inactive | HEK293 Ca cntr2 inactive

Bioassay records deposited in PubChem BioAssay by Johns Hopkins Ion Channel Center.
